Active and inactive are the calls of the source. The calls are words filed in the database; no cut-off is given here. Bounds are passed on as bounds.

Test [1] in a line: Inhibition of interaction of RNA polymerase beta' subunit CH-region and region 2.2 of RNA polymerase sigma factor RpoD/RNA polymerase sigma factor sigA (unknown origin) at 15 uM […] followed by incubation at room temperature for 1 hr by ELISA method. On the technique in general: ELISA stands for enzyme-linked immunosorbent assay.
Test [2] has as its system Escherichia coli. As to the kind of experiment: Growth inhibition of Escherichia coli DH5[alpha] at 200 uM incubated for 16 hrs. In kind it is functional. The settings on record: for inhibition of growth at 200 µM: read-out: GI. The method in brief: (§1)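 E. coli DH5α grown at 37 °C in LB with shaking to OD600 0.6–0.7, then added to wells holding compound diluted from a 50 mM DMSO stock. Plates shaken at 37 °C, with OD600 read every 10 min over 16 h against an LB blank. Growth inhibition expressed as % of the no-inhibitor control.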

Test [3] relates to Bacillus subtilis. As to the kind of experiment: Growth inhibition of Bacillus subtilis 168 at 200 uM incubated for 16 hrs. It counts as functional. The settings on record: for inhibition of growth at 200 µM: Bacillus subtilis, 168, 16 h, read-out: GI.
The nature of test [4]: Inhibition of interaction of RNA polymerase beta' subunit CH-region and region 2.2 of RNA polymerase sigma factor RpoD/RNA polymerase sigma factor sigA (unknown origin) pre-incubated at 37 degC for 15 mins with enzyme followed by incubation at room temperature for 1 hr by ELISA method.
Test [5] deals with Escherichia coli. As to the kind of experiment: Growth inhibition of Escherichia coli DH5[alpha] assessed as effect on exponential phase of bacterial growth at 200 uM incubated for 16 hrs. In kind it is functional. The settings on record: read-out: GI. Summed up:
as §1

Test [6] deals with Escherichia coli. Nature of the test: Growth inhibition of Escherichia coli DH5[alpha] incubated for 16 hrs. In kind it is functional. The method in brief:
as §1

For test [7], the system named is Bacillus subtilis. Nature of the test: Growth inhibition of Bacillus subtilis 168 assessed as effect on exponential phase of bacterial growth at 200 uM incubated for 16 hrs. In kind it is functional. The following applies: Bacillus subtilis, 168, 16 h; read-out: GI.
A further test deals with Staphylococcus aureus. Nature of the test: Growth inhibition of Staphylococcus aureus at 200 uM incubated for 16 hrs. It counts as functional. The following applies: read-out: GI.
Test [8] concerns Bacillus subtilis. As to the kind of experiment: Growth inhibition of Bacillus subtilis 168 incubated for 16 hrs. In kind it is functional.

In turn, `COc1cc(OC)c2c(-c3ccc(Br)cc3)c(C(=O)C(=O)N3CCCCC3)[nH]c2c1` came in with an inhibition in test [1] of 39%. For the same molecule, the inhibition of growth at 200 µM in the test on Escherichia coli [2] was 7%; with Bacillus subtilis [3], 22%.
Regarding `COc1cc(OC)c2c(-c3ccc(Br)cc3)c[nH]c2c1C(=O)C(=O)N1CCOCC1`, in [1], the inhibition is 31%. For the same molecule, in test [4], the IC50 amounted to 33.9 µM. Moreover, in the test with Escherichia coli [5], the inhibition of growth at 200 µM turned out to be 59%. Besides, the GI in the test on Escherichia coli [6] was >100 µM. Also, the “growth inhibition (GI)” value in the test with Bacillus subtilis [3] was “inactive”.
Take `COc1cc(OC)c2c(-c3ccc(Br)cc3)c[nH]c2c1C(=O)Nc1ccc(C)cc1`: the inhibition of growth at 200 µM with Escherichia coli [2] was found to be 12%; with Bacillus subtilis [3], 36%.
`COc1cc(OC)c2c(C)c(C(=O)C(=O)N3CCOCC3)[nH]c2c1` yielded an inhibition in test [1] of 33%. Moreover, the inhibition of growth at 200 µM with Escherichia coli [2] and in the test with Bacillus subtilis [3] was 2% in each case.
As for `COc1cc(OC)c2c(C)c(C)[nH]c2c1C(=O)C(=O)N1CCOCC1`, the inhibition in test [1] worked out at 7%. For the same molecule, the inhibition of growth at 200 µM with Bacillus subtilis [7] is 42%. Besides, the “growth inhibition (GI)” value in the test on Escherichia coli [2] is “inactive”.
In turn, `COc1cc(OC)c2c(-c3ccc(Cl)cc3)c(C(=O)C(=O)N3CCOCC3)[nH]c2c1` yielded an inhibition in test [1] of 27%. Moreover, the inhibition of growth at 200 µM with Bacillus subtilis [7] and with Escherichia coli [2] was 37% throughout.
On to `COc1cc(OC)c2c(-c3ccc(Br)cc3)c[nH]c2c1C(=O)C(=O)Nc1ccc(C)cc1`, for which the inhibition of growth at 200 µM in the test on Escherichia coli [2] was determined as 29%. The “growth inhibition (GI)” value in the test on Bacillus subtilis [3] was “inactive”.
In turn, `COc1cc(OC)c2c(-c3ccc(Br)cc3)c[nH]c2c1C(=O)Nc1ccccc1` registered an inhibition in test [1] of 49%. In addition, the inhibition of growth at 200 µM was determined as 13% in the test on Escherichia coli [2] and 7% with Bacillus subtilis [3].
Take `COc1cc(OC)c2c(-c3ccc(Cl)cc3)c[nH]c2c1C(=O)Nc1ccc(C)cc1`: the inhibition of growth at 200 µM with Escherichia coli [2] and in the test on Bacillus subtilis [3] was 13% each time.
As to `O=C(C(=O)N1CCN(Cc2ccccc2)CC1)c1c[nH]c2ccccc12`, the inhibition in test [1] was found to be 21%. In addition, the values for the inhibition of growth at 200 µM in the test on Escherichia coli [2] and with Bacillus subtilis [3] were 6% and 70%, respectively.
For `COc1cc(OC)c2c(-c3ccc(Br)cc3)c[nH]c2c1C(=O)C(=O)Nc1ccccc1` the same measures were 34%, 33% and 36%.
Taken in the same sequence, the figures for `COc1cc(OC)c2c(-c3ccccc3)c(C(=O)C(=O)N3CCN(c4ccccn4)CC3)oc2c1` were 41%, 10% and 3%.
For `COc1cc(OC)c2c(-c3ccc(Br)cc3)c[nH]c2c1C(=O)C(=O)NNc1ccccc1` the same measures were 34%, 24% and 10%.
For `COc1cc(OC)c2c(-c3ccc(Br)cc3)c(C(=O)C(=O)N3CCN(c4ccccn4)CC3)[nH]c2c1`, in [1], the inhibition amounted to 25%. In addition, the inhibition of growth at 200 µM came out at 38% with Escherichia coli [2] and 19% in the test with Bacillus subtilis [3].
In turn, `COc1cc(OC)c2c(C)c(C(=O)C(=O)N3CCN(C)CC3)[nH]c2c1` yielded an inhibition in test [1] of 44%. For the same molecule, the “growth inhibition (GI)” value with Escherichia coli [2] and in the test with Bacillus subtilis [3] was “inactive” each time.
`COc1cc(OC)c2c(C)c(C)[nH]c2c1C(=O)C(=O)N1CCN(c2ccccn2)CC1` returned an inhibition in test [1] of 27%. The inhibition of growth at 200 µM is 13% in the test on Escherichia coli [2] and 12% in the test on Bacillus subtilis [3].
On to `COc1cc(OC)c2c(-c3ccc(Cl)cc3)c[nH]c2c1C(=O)C(=O)N1CCCC1`, for which the inhibition result in test [1] is “inactive”. Also, the inhibition of growth at 200 µM turned out to be 23% in the test with Escherichia coli [2] and 60% in the test on Staphylococcus aureus.
In the case of `COc1cc(OC)c2c(-c3ccc(Cl)cc3)c(C(=O)N3CCOCC3)[nH]c2c1`, the inhibition entry in [1] is “inactive”. The inhibition of growth at 200 µM with Escherichia coli [2] was 42%. In addition, in the test with Bacillus subtilis [3], the “growth inhibition (GI)” value was “inactive”.
In the case of `COc1cc(OC)c2c(-c3ccc(Cl)cc3)c(C(=O)C(=O)N3CCCCC3)[nH]c2c1`, in [1], the inhibition result is “inactive”. For the same molecule, in the test on Escherichia coli [2], the inhibition of growth at 200 µM amounted to 18%. In addition, the “growth inhibition (GI)” value in the test with Bacillus subtilis [3] is “inactive”.
Regarding `COc1cc(OC)c2c(-c3ccc(Cl)cc3)c[nH]c2c1C(=O)C(=O)N1CCOCC1`, the inhibition result in test [1] was “inactive”. Moreover, the inhibition of growth at 200 µM with Escherichia coli [5] was 38%. Also, the “growth inhibition (GI)” value in the test on Bacillus subtilis [3] was “inactive”.
As for `COc1cc(OC)c2c(C)c(C(=O)C(=O)N3CCCC3)[nH]c2c1`, the inhibition in test [1] was 44%. In addition, the “growth inhibition (GI)” value in the test with Escherichia coli [2] and in the test on Bacillus subtilis [3] was “inactive” each time.
Take `COc1cc(OC)c2c(-c3ccc(Br)cc3)c[nH]c2c1C(=O)NNc1ccccc1`: in test [1], the inhibition stood at 44%. The inhibition of growth at 200 µM in the test on Escherichia coli [2] came to 23%. In the test on Bacillus subtilis [3], the “growth inhibition (GI)” value is “inactive”.
For `COc1cc(OC)c2c(-c3ccc(Cl)cc3)c[nH]c2c1C(=O)NNc1ccccc1` the same measures were 60%, 21% and “inactive”.
In the case of `COc1cc(OC)c2c(C)c(C(=O)C(=O)N3CCN(c4ccccn4)CC3)[nH]c2c1`, in test [1], the inhibition was 48%. Also, the inhibition of growth at 200 µM in the test on Escherichia coli [2] turned out to be 38%; in the test on Bacillus subtilis [3], 14%.
Taken in the same sequence, the figures for `COc1cc(OC)c2c(C)c(C(=O)C(=O)N3CCN(Cc4ccccc4)CC3)[nH]c2c1` were 46%, 16% and 7%.
Consider `COc1cc(OC)c2c(-c3ccc(Br)cc3)c(C(=O)C(=O)N3CCCC3)[nH]c2c1`, for which the inhibition entry in [1] was “inactive”. Also, the “growth inhibition (GI)” value in the test with Escherichia coli [2] and in the test on Bacillus subtilis [3] was “inactive” throughout.
For `COc1cc(OC)c2c(-c3ccc(Cl)cc3)c[nH]c2c1C(=O)C(=O)NNc1ccccc1`, the inhibition in [1] was determined as 26%. The inhibition of growth at 200 µM in the test with Escherichia coli [2] was 20%. Further, the “growth inhibition (GI)” value with Bacillus subtilis [3] is “inactive”.
In the case of `COc1cc(OC)c2c(-c3ccc(Cl)cc3)c[nH]c2c1C(=O)C(=O)N1CCCCC1`, the inhibition result in test [1] was “inactive”. Also, the “growth inhibition (GI)” value in the test on Escherichia coli [2] and in the test on Bacillus subtilis [3] was “inactive” in each case.
Molecule `CCOC(=O)CNC(=O)C(=O)c1[nH]c2cc(OC)cc(OC)c2c1-c1ccc(Cl)cc1` returned an inhibition in test [1] of 42%. In the test with Escherichia coli [2], the inhibition of growth at 200 µM is 53%. Also, the “growth inhibition (GI)” value with Bacillus subtilis [3] is “inactive”.
With `COc1cc(OC)c2c(-c3ccccc3)c(C(=O)C(=O)N3CCOCC3)oc2c1`, the inhibition in test [1] was 29%. Besides, the GI in the test on Bacillus subtilis [8] is >100 µM. In addition, the inhibition of growth at 200 µM in the test on Bacillus subtilis [7] worked out at 70%; in the test on Escherichia coli [2], 6%. This molecule also registered an IC50 in test [4] of 71.6 µM.
For the molecule `COc1cc(OC)c2c(-c3ccc(Cl)cc3)c[nH]c2c1C(=O)C(=O)Nc1ccccc1`, in test [1], the inhibition was 23%. The inhibition of growth at 200 µM in the test with Escherichia coli [2] is 23%; with Bacillus subtilis [3] it was 26%.
In test [1], `COc1cc(OC)c2c(C)c(C(=O)C(=O)N3CCCCC3)[nH]c2c1` returned an inhibition of 17%. Also, the “growth inhibition (GI)” value with Escherichia coli [2] and in the test with Bacillus subtilis [3] was “inactive” in each case.
The molecule `O=C(C(=O)N1CCN(c2ccccn2)CC1)c1c[nH]c2ccccc12` yielded an inhibition in test [1] of 27%. In addition, the inhibition of growth at 200 µM was 4% in the test on Escherichia coli [2] and 10% with Bacillus subtilis [3].
Regarding `COc1cc(OC)c2c(-c3ccc(Br)cc3)c[nH]c2c1C(=O)C(=O)N1CCN(Cc2ccccc2)CC1`, in test [1], the inhibition is 8%. Also, the inhibition of growth at 200 µM in the test with Escherichia coli [2] came to 6%. Also, in the test on Bacillus subtilis [3], the “growth inhibition (GI)” value is “inactive”.
Turning to `COc1cc(OC)c2c(C)c(C)[nH]c2c1C(=O)C(=O)N1CCCCC1`, the inhibition in test [1] came to 39%. The values for the inhibition of growth at 200 µM with Bacillus subtilis [7] and with Escherichia coli [2] were 57% and 24%, respectively.
In test [1], `COc1cc(OC)c2c(-c3ccc(Br)cc3)c[nH]c2c1C(=O)C(=O)N1CCCCC1` came in with an inhibition of 32%. Further, the inhibition of growth at 200 µM with Escherichia coli [2] was found to be 26%; with Bacillus subtilis [3], 14%.
In test [1], `O=C(C(=O)N1CCOCC1)c1c[nH]c2ccccc12` displayed an inhibition of 39%. For the same molecule, the inhibition of growth at 200 µM in the test on Escherichia coli [2] is 4%. In addition, in the test on Bacillus subtilis [3], the “growth inhibition (GI)” value was “inactive”.
Regarding `O=C(C(=O)N1CCCCC1)c1c[nH]c2ccccc12`, in test [1], the inhibition was 37%. For the same molecule, the inhibition of growth at 200 µM in the test with Escherichia coli [2] turned out to be 9%; with Bacillus subtilis [3] it was 12%.
As to `COc1cc(OC)c2c(-c3ccc(Cl)cc3)c[nH]c2c1C(=O)C(=O)Nc1ccc(C)cc1`, the inhibition in test [1] is 37%. Further, in the test with Escherichia coli [2], the inhibition of growth at 200 µM is 20%. The “growth inhibition (GI)” value with Bacillus subtilis [3] was “inactive”.

In general, inhibition refers to the share of the control response that was lost under treatment. What is called IC50 is the concentration that gives 50% inhibition. A high value points to weaker potency.

The values above are taken from ChEMBL document CHEMBL3399983, “Synthesis and biological activity of novel mono-indole and mono-benzofuran inhibitors of bacterial transcription initiation complex formation” (Bioorg Med Chem, 2015).
